From ChEMBL document CHEMBL4028892, “Discovery of a 1-Methyl-3,4-dihydronaphthalene-Based Sphingosine-1-Phosphate (S1P) Receptor Agonist Ceralifimod (ONO-4641). A S1P1 and S1P5 Selective Agonist for the Treatment of Autoimmune Diseases” (J Med Chem, 2017)
The source made the active and inactive calls. The calls are words filed in the database; no cut-off is given here.

What was measured:
[1] = organism: Homo sapiens; experiment: Selectivity ratio of EC50 for human S1P3 receptor to EC50 for human S1P1 receptor
Method in brief: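 Fura2 Ca2+ assay in CHO-K1 cells stably expressing human S1P1 or S1P3. Cells were loaded with 5 μM Fura2-AM in Ham's F12 (10% FBS, 20 mM HEPES pH 7.4, 2.5 mM probenecid) for 60 min at 37 °C, then washed. After a 30 s baseline, compound was added (0.1 nM–30 μM final, DMSO), then 100 nM S1P 5 min later. Ratio read every 3 s (ex 340/380, em 500 nm). Increase ratio (%) = B/A×100 against the DMSO-well S1P peak; EC50 taken from the concentration series; mean of ≥2 data points.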

[2] = biological target: T1, Sphingosine 1-phosphate receptor 1 (Homo sapiens, UniProt P21453); experiment: Agonist activity at human S1P1 receptor expressed in CHO-K1 cells assessed as inhibition of forskolin-stimulated cAMP accumulation after 30 mins by ELISA; format: functional, cell-based
[3] = biological target: T2, Sphingosine 1-phosphate receptor 5 (Homo sapiens, UniProt Q9H228); experiment: Agonist activity at human S1P5 receptor expressed in CHO-K1 cells assessed as inhibition of forskolin-stimulated cAMP accumulation after 30 mins by ELISA; format: functional, cell-based
[4] = test system: Mus musculus; experiment: Decrease in peripheral lymphocyte levels in po dosed BALB/c mouse at 24 hrs by automated hematology analyzer; format: functional
Method in brief: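 Compound given orally to 6-week-old male BALB/c mice. At 4 or 24 h, blood was taken from the abdominal aorta under ether anaesthesia and lymphocytes counted on an automated haematology analyser. Counts expressed as % of the vehicle-group mean; ED50 is the dose lowering counts to 50%. One experiment, five mice.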

[5] = Total clearance in Crl:CD(SD) rat at 0.1 mg/kg, iv by LC-MS/MS analysis; format: ADME, organism-based; details: in vivo
Method in brief: (§1)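 Single intravenous or oral dose of 0.1 mg/kg to male Crl:CD(SD) rats and to monkeys. Values are means of three animals with SD.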

[6] = AUC (infinity) in Crl:CD(SD) rat at 0.1 mg/kg, iv by LC-MS/MS analysis; format: ADME, organism-based; set-up: dose 0.1 mg/kg, time infinity, route intravenous; details: in vivo; method in brief: as §1
[7] = AUC (infinity) in Crl:CD(SD) rat at 0.1 mg/kg, po by LC-MS/MS analysis; format: ADME, organism-based; set-up: dose 0.1 mg/kg, time infinity, route oral; details: in vivo; method in brief: as §1
[8] = AUC (infinity) in cynomolgus monkey at 0.1 mg/kg, iv by LC-MS/MS analysis; format: ADME, organism-based, Macaca fascicularis; set-up: dose 0.1 mg/kg, time infinity, route intravenous; details: in vivo; method in brief: as §1
[9] = Cmax in cynomolgus monkey at 0.1 mg/kg, po by LC-MS/MS analysis; format: ADME, organism-based, Macaca fascicularis; set-up: dose 0.1 mg/kg, route oral; details: in vivo; method in brief: as §1
[10] = Total clearance in cynomolgus monkey at 0.1 mg/kg, iv by LC-MS/MS analysis; format: ADME, organism-based, Macaca fascicularis; details: in vivo; method in brief: as §1
[11] = Half life in Crl:CD(SD) rat at 0.1 mg/kg, iv by LC-MS/MS analysis; format: ADME, organism-based; details: in vivo; method in brief: as §1
[12] = Half life in Crl:CD(SD) rat at 0.1 mg/kg, po by LC-MS/MS analysis; format: ADME, organism-based; details: in vivo; method in brief: as §1
[13] = Half life in cynomolgus monkey at 0.1 mg/kg, iv by LC-MS/MS analysis; format: ADME, organism-based, Macaca fascicularis; details: in vivo; method in brief: as §1
[14] = Half life in cynomolgus monkey at 0.1 mg/kg, po by LC-MS/MS analysis; format: ADME, organism-based, Macaca fascicularis; details: in vivo; method in brief: as §1
[15] = Volume of distribution at steady state in Crl:CD(SD) rat at 0.1 mg/kg, iv by LC-MS/MS analysis; format: ADME, organism-based; details: in vivo, read-out: Vdss; method in brief: as §1
[16] = Volume of distribution at steady state in cynomolgus monkey at 0.1 mg/kg, iv by LC-MS/MS analysis; format: ADME, organism-based, Macaca fascicularis; details: in vivo, read-out: Vdss; method in brief: as §1
[17] = Oral bioavailability in Crl:CD(SD) rat at 0.1 mg/kg by LC-MS/MS analysis; format: ADME, organism-based; details: in vivo; method in brief: as §1
[18] = Oral bioavailability in cynomolgus monkey at 0.1 mg/kg by LC-MS/MS analysis; format: ADME, organism-based, Macaca fascicularis; details: in vivo; method in brief: as §1
[19] = test system: Rattus norvegicus; experiment: Antiarthritic activity in bovine type 2 collagen-induced Lewis rat arthritis model at 0.1 mg/kg, po qd administered up to 27 days; format: functional, organism-based
Method in brief: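 Female Lewis rats were immunised with bovine type II collagen in incomplete Freund's adjuvant on days 0 and 7. Compound (0.03 or 0.1 mg/kg) or 0.5% methylcellulose was given orally once daily, days 0–27. Paw oedema/erythema was scored. Groups: n = 9–10 treated/control, normal n = 5. Mean ± SE, Steel test.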

[20] = Plasma concentration in unrestrained conscious cynomolgus monkey at 10 mg/kg, po measured at 4 hrs; format: ADME, organism-based, Macaca fascicularis
Method in brief: (§2)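 Single oral dose of 1, 10 or 100 mg/kg to unrestrained conscious monkeys. Heart rate was followed from 4 to 24 h after dosing and its decrease expressed against the pretreatment value. Plasma concentration was sampled at 4 and 24 h.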

[21] = Plasma concentration in unrestrained conscious cynomolgus monkey at 100 mg/kg, po measured at 4 hrs; format: ADME, organism-based, Macaca fascicularis; method in brief: as §2
[22] = biological target: T1, Sphingosine 1-phosphate receptor 1; experiment: Displacement of [33P]-S1P from human S1P1 receptor expressed in CHO-K1 cells after 60 mins by scintillation counting method; format: cell-based
[23] = biological target: T3, Sphingosine 1-phosphate receptor 1 (Rattus norvegicus, UniProt P48303); experiment: Displacement of [33P]-S1P from rat S1P1 receptor after 60 mins by scintillation counting method
[24] = biological target: T3, Sphingosine 1-phosphate receptor 1; experiment: Agonist activity at rat S1P1 receptor assessed as inhibition of forskolin-stimulated cAMP accumulation after 30 mins by ELISA; format: functional
[25] = Cmax in bovine type 2 collagen-induced Lewis rat arthritis model at 0.03 mg/kg, po qd administered up to 27 days; format: ADME, organism-based; set-up: dose 0.03 mg/kg, route oral; details: in vivo
[26] = Cmax in bovine type 2 collagen-induced Lewis rat arthritis model at 0.1 mg/kg, po qd administered up to 27 days; format: ADME, organism-based; set-up: dose 0.1 mg/kg, route oral; details: in vivo
[27] = biological target: Sphingosine 1-phosphate receptor 3 (Homo sapiens, UniProt Q99500); experiment: Displacement of [33P]-S1P from human S1P3 receptor expressed in CHO-K1 cells after 60 mins by scintillation counting method; format: cell-based
[28] = biological target: T4, Sphingosine 1-phosphate receptor 4 (Homo sapiens, UniProt O95977); experiment: Displacement of [33P]-S1P from human S1P4 receptor expressed in CHO-K1 cells after 60 mins by scintillation counting method; format: cell-based
T4 sequence (O95977 whole entry): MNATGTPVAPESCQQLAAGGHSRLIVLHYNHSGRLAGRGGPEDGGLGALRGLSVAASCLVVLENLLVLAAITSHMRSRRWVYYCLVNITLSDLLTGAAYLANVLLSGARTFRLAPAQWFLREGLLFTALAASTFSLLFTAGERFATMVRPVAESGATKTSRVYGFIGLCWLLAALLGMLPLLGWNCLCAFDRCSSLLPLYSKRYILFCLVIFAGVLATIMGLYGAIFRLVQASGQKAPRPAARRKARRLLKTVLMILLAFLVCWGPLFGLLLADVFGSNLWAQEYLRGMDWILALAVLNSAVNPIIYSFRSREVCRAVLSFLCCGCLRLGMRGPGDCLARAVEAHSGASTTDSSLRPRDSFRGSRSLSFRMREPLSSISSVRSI

[29] = biological target: T2, Sphingosine 1-phosphate receptor 5; experiment: Displacement of [33P]-S1P from human S1P5 receptor expressed in CHO-K1 cells after 60 mins by scintillation counting method; format: cell-based
[30] = biological target: T1, Sphingosine 1-phosphate receptor 1; experiment: Downregulation of human S1P1 receptor expressed in CHO-K1 cell membranes assessed as concentration required to induce downregulation of receptor by 90% by flow cytometric method; format: cell-based

T1 sequence (P21453 whole entry): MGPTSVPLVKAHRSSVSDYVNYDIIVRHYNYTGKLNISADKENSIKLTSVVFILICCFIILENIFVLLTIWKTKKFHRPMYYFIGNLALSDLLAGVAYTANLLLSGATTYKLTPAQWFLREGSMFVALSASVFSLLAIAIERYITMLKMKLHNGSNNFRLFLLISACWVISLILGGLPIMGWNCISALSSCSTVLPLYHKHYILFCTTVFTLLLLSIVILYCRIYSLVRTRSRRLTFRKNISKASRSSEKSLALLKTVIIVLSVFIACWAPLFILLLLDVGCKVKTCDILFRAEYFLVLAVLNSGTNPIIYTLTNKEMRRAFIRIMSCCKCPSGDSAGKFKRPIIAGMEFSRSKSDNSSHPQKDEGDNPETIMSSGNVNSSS
T3 sequence (P48303 whole entry): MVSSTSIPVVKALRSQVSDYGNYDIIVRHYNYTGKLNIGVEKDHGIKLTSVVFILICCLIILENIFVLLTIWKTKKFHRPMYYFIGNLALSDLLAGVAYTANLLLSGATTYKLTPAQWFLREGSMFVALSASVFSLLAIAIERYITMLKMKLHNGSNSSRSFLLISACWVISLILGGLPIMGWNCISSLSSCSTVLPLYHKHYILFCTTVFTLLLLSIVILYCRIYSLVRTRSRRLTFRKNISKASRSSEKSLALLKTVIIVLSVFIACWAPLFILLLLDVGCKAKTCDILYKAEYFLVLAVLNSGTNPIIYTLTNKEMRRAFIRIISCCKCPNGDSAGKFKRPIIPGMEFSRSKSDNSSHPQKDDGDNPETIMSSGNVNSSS
T2 sequence (Q9H228 whole entry): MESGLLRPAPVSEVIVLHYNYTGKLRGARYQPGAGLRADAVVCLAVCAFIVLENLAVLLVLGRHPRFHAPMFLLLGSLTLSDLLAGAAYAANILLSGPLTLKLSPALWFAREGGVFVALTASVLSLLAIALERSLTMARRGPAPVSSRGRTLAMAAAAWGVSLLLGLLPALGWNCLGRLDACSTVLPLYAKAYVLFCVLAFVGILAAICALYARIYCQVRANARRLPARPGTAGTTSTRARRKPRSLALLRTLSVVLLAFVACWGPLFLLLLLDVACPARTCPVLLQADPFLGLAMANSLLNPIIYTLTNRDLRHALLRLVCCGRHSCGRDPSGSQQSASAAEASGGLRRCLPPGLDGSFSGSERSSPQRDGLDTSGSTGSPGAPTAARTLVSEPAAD
Chain of Sphingosine 1-phosphate receptor 3 (Q99500 whole entry): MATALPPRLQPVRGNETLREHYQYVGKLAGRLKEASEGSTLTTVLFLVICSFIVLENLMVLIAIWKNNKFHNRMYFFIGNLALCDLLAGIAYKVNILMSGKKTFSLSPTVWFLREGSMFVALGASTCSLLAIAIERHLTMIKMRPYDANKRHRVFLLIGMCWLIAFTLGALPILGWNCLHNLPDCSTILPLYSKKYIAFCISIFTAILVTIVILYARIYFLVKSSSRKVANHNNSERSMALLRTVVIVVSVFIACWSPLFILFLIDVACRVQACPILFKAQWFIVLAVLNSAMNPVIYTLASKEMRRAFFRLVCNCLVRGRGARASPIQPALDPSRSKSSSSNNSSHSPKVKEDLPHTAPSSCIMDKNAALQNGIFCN

SMILES: CCCc1ccc(COc2ccc3c(c2)CCC(CN2CC(C(=O)O)C2)=C3C)c(OC)c1
- Ratio EC50 [1]: > 30000
- EC50 [2]: 0.027 nM
- EC50 [3]: 0.33 nM
- ED50 [4]: 0.029 mg/kg
- clearance [5]: 5.63 mL/min/kg
- AUC(0-inf) [6]: 302 ng·h/mL
- AUC(0-inf) [7]: 229 ng·h/mL
- AUC(0-inf) [8]: 1640 ng·h/mL
- Cmax [9]: 28.4 ng/mL
- clearance [10]: 1.06 mL/min/kg
- half-life [11]: 16 h
- half-life [12]: 17 h
- half-life [13]: 30 h
- half-life [14]: 29 h
- Vd [15]: 7.15 L/kg
- Vd [16]: 2.66 L/kg
- bioavailability [17]: 75.9%
- bioavailability [18]: 66.5%
- Activity [19]: Active
- concentration at 4 h [20]: 3570 ng/mL
- concentration at 4 h [21]: 13500 ng/mL
- Ki [22]: 0.626 nM
- Ki [23]: 0.772 nM
- EC50 [24]: 0.0286 nM
- Cmax [25]: 5.76 nM
- Cmax [26]: 21.5 nM
- Ki [27]: > 5630 nM
- Ki [28]: 28.8 nM
- Ki [29]: 0.574 nM
- Activity [30]: 25 nM
